Screens from PubChem BioAssay.
Compounds with a hit are over-represented: about 3.1% of the library has one in this group of screens.
DENV2 CPE rescue: DENV2-induced cell death inhibition. DENV2-infected cells, cytopathic effect rescue, plate reader. CPE inhibition, % at 9.99 µM. hit rate 1.7% among 350,000. AID 651640; in the data active = CPE inhibition above about 20%, passing the limit was not always enough; tested in BHK-21 cells
Cneo AK release: Cryptococcus neoformans lysis via adenylate kinase release; C. neoformans lysis, adenylate kinase release luminescence, 4 h; normalised: neutral wells 0, clomiphene wells 100; lysis activity, % at 15 µM; hit rate 0.2% among 360,000; AID 651654;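 active = mean lysis activity across replicates of at least 80%, whatever share of replicates individually reach that level; inactive = mean lysis activity below 80%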
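Assay system: log-phase C. neoformans yeast / Quantity: yeast cell density of 5 × 10^6 cells/mL / Medium: fresh YPD growth medium / Compound: single dose / Timing: static 4 h at 37 °C with compound, 1 h detection / Measured by: adenylate kinase release luminescence / Read-out: lysis from increased AK signal / Benchmarks: Clomiphene as positive lysis control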
miR-122 sensor: miR-122 inhibition in Huh7 cells; Huh7 miR-122 Renilla luciferase sensor, 48 h; neutral wells = 0, positive control = 100; activation (reporter increase), % at 12.5 µM; hit rate 0.3% among 340,000; AID 602342;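 active = mean replicate activation score at least 90 and every replicate individually at or above 90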;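 also: higher luciferase means less miR-122 activity so hits act as miR-122 inhibitors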
E-selectin induc: E-selectin induction on HUVECs; hit rate 0.37% among 260,000; P16581; activation, % at 7.58 µM; HUVEC E-selectin immunofluorescence imaging; normalized: neutral wells 0, TNF-alpha wells 100;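 active = mean E-selectin-positive cell signal at least 10% of the positive control, reached in at least 60% of replicates, without over 20% cell loss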
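Material: HUVEC primary endothelial cells; Amount: 3,000 cells per well; Dosing: single concentration; Medium: EGM-2 growth medium on 0.1% gelatin-coated wells; Read-out basis: percent E-selectin-positive cells; Signal: immunofluorescence imaging; Control set: TNF-alpha, DMSO.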
rRNA inh HTS: inhibitors of bacterial rRNA selective over humanized ribosomes; hit rate 1.6% among 350,000; E. coli WT GFP vs humanized-ribosome RFP mutants, fluorescence, 24 h; stronger effect = lower value; DMSO median 0, no signal -100; GFP signal change (wild-type ribosome), % (test concentration not listed);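 active = significant combined selectivity score with lowered wild-type GFP, culture density cut under 30%, mutant RFP and density less affected; inactive = any of these conditions unmet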
A number is an active result; n = inactive; u = inconclusive; x = no result shown; ! = not active in a repeat.

SMILES	DENV2 CPE rescue	Cneo AK release	miR-122 sensor	E-selectin induc	rRNA inh HTS
CC(O)Cc1cn([C@@H](CCCCN)C(=O)N2CCNCC2)nn1 (some centres undefined)	24.8	n	x	x	n
Cc1cc(C(=O)Nc2cccc3c2O[C@H](CN(C)S(=O)(=O)c2ccc(Cl)cc2)[C@H](C)CN([C@H](C)CO)C3=O)n(C)n1	n	n	n	n	-22.0
Cc1ccc(S(=O)(=O)N(C)C[C@H]2OCCCC[C@@H](C)Oc3ccc(NC(=O)Nc4ccc(C(F)(F)F)cc4)cc3C(=O)N([C@@H](C)CO)C[C@H]2C)cc1	24	n	n	x	n
Cc1cccc2c3c([nH]c12)[C@H]1CCC(=O)N1CC3	n	n	x	x	x
COc1cccc(S(=O)(=O)N(C)C[C@@H]2OCc3cnnn3CCCC(=O)N([C@H](C)CO)C[C@H]2C)c1	u	n	n	n	n
CCn1nc(C)c(NC(=O)CSc2nnc(-c3ccco3)n2C)c1C	x	n	n	x	x
COc1ccc2c3c(n(C)c2c1)[C@H](CO)N(C(=O)CN(C)C)CC31CCN(C(=O)CN(C)C)CC1	n	x	x	n	n
CC(C)(C)[S@@](=O)N1Cc2cc(C(=O)N3CCOCC3)nc(-c3cccc(C4=CCCC4)c3)c2[C@H]1CCO	x	x	x	x	n
CN(C)C(=O)N1CCN(C(=O)[C@H]2O[C@@H](n3ccc(N)nc3=O)[C@H](O)[C@@H]2O)CC1	70.2	x	x	n	n
O=C1[C@H]2[C@@H](c3ccccc3)N[C@]3(CCCN(Cc4ccc(Br)cc4)C3=O)[C@H]2C(=O)N1Cc1ccccc1	n	n	n	n	n
O=C(CSc1nc2ccccc2[nH]1)c1ccc2c(c1)OCO2	x	n	n	x	x
COC(=O)N/N=C/c1ccc(-c2cccc(Cl)c2)o1	x	x	x	n	x
CCC(=O)N1C[C@H](C)[C@H](OC)CN(C)C(=O)c2ccc(NC(=O)Nc3ccc(Cl)cc3)cc2OC[C@@H]1C	x	x	x	n	n
CN(C)CCCN(C(=O)c1ccc2c(c1)OCCO2)c1nc2ccc(Cl)cc2s1	n	n	n	n	-46
Cc1ccc(-c2cc(C(=O)N/N=C/c3ccco3)[nH]n2)cc1	x	n	n	x	x
COc1ccc(NS(=O)(=O)c2cc(NC(=O)COc3ccc(OC)cc3)ccc2N2CCOCC2)cc1	n	n	110	x	n
COc1ccc(CCNC(=O)Nc2nc(C(N)COCc3ccccc3)cs2)cc1OC (centres undefined)	n	n	x	n	-14
CN1C(=O)[C@H]2[C@@H](c3ccc(F)cc3)N3C(=O)c4ccccc4NC(=O)[C@@]3(C)[C@H]2C1=O	x	n	94.5	x	x
O=C(NN=Cc1ccc2c(c1)OCO2)NN=Cc1ccc2c(c1)OCO2	n	n	n	n	-21
Cc1ccccc1OCC(=O)OCC(=O)NCCNC(=O)COC(=O)COc1ccccc1C	44	x	n	n	n
Cc1nonc1OCCN1CCN(c2ccc([N+](=O)[O-])cc2)CC1	n	x	x	n	-23.0
CCC(CC)C(=O)N(CCc1ccc(OC)cc1)Cc1nc2ccccc2c(=O)[nH]1	n	n	n	x	-51.4
CN1/C(=C\C=O)C(C)(C)c2ccccc21	x	x	x	n	n
CCC(=O)N1[C@@H](CO)[C@H](c2ccccc2)C12CN(C(=O)c1ccc(F)cc1)C2	n	x	x	n	n
C[C@@H]1CN([C@H](C)CO)C(=O)c2cc(NS(=O)(=O)c3ccccc3)ccc2O[C@H]1CN(C)C(=O)Nc1ccc(C(F)(F)F)cc1	x	x	n	n	n
COc1ccc(CN2CN(S(=O)(=O)c3ccccc3)c3nc4ccccc4nc32)cc1	n	x	x	n	-25
NCCCC[C@@H](C(=O)N1CCNCC1)n1cc(CCC(=O)O)nn1	n	n	n	n	n
O=C(CC(=O)c1cc(Cl)ccc1O)c1ccccc1	n	n	n	x	-27.2
COc1ccc(C(=O)NCCOc2cccc(Oc3ccccc3)c2)cc1OC	48.4	n	n	n	n
Cc1ccc(-n2ncc3c(=O)[nH]c(SC(C)C)nc32)cc1	n	n	n	128	n
